One data set deals with PC-3. Kind of data set: Antiproliferative activity against human PC-3 cells assessed as reduction in cell viability measured after 48 hrs by MTT assay. Format: functional, cell-based. The conditions noted are these: PC-3, 48 h. The procedure, abridged:
(§1)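 Cells were grown at 37 °C in 5% CO2 in medium with 10% FBS: RPMI-1640 for A549, DU-145 and HepG2, and DMEM/F12 for PC-3. They were seeded at 5×10^3/well. At 70–80% confluence they were exposed to a concentration range diluted from a 60 mM DMSO stock for 48 h at 37 °C, with 0.1% DMSO as vehicle. MTT 5 mg/mL stock was added for 4 h, formazan dissolved in DMSO, A570 read, and % inhibition calculated against control. IC50 was taken from the concentration series.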
(In general: Formazan colour is commonly taken as a measure of viable cells.)

Another data set relates to A549. The experiment in a line: Antiproliferative activity against human A549 cells assessed as reduction in cell viability measured after 48 hrs by MTT assay. Type of data set: functional, cell-based. The conditions noted are these: A549, 48 h. The procedure, abridged: as §1
The next data set deals with HepG2. Kind of data set: Antiproliferative activity against human HepG2 cells assessed as reduction in cell viability measured after 48 hrs by MTT assay. Format: functional, cell-based. To be noted: HepG2, 48 h. The procedure, abridged: as §1
The next data set deals with DU-145. Kind of data set: Antiproliferative activity against human DU-145 cells assessed as reduction in cell viability measured after 48 hrs by MTT assay. The conditions noted are these: DU-145, 48 h. Type of data set: functional, cell-based. The procedure, abridged: as §1
Data set [1] can be described thus: Cytotoxicity against African green monkey Vero cells assessed as reduction in cell viability measured after 48 hrs by MTT assay. Format: toxicity, cell-based. To be noted: African green monkey (Chlorocebus sabaeus).
The nature of data set [2]: Selectivity index, ratio of IC50 for cytotoxicity against African green monkey Vero cells to IC50 for antiproliferative activity against human PC-3 cells. The conditions noted are these: Vero cells versus PC-3 cells, read-out: Ratio IC50. Format: toxicity, cell-based.
Data set [3] in a line: Selectivity index, ratio of IC50 for cytotoxicity against African green monkey Vero cells to IC50 for antiproliferative activity against human A549 cells. Format: toxicity, cell-based. To be noted: Vero cells versus A549 cells, read-out: Ratio IC50.
Data set [4] in a line: Selectivity index, ratio of IC50 for cytotoxicity against African green monkey Vero cells to IC50 for antiproliferative activity against human HepG2 cells. Format: toxicity, cell-based. To be noted: Vero cells versus HepG2 cells, read-out: Ratio IC50.
Data set [5] can be described thus: Selectivity index, ratio of IC50 for cytotoxicity against African green monkey Vero cells to IC50 for antiproliferative activity against human DU-145 cells. Format: toxicity, cell-based. To be noted: Vero cells versus DU-145 cells, read-out: Ratio IC50.
The target of data set [6] is Epidermal growth factor receptor (Homo sapiens, UniProt P00533). Kind of data set: Inhibition of wild type EGFR (unknown origin) incubated for 40 mins by Kinase Glo Max reagent based luminescence analysis. On the technique in general: Kinase-Glo reads ATP consumption through a luciferase reaction.
Data set [7] addresses Epidermal growth factor receptor (Homo sapiens, UniProt P00533, T790M). Kind of data set: Inhibition of EGFR T790M mutant (unknown origin) incubated for 40 mins by Kinase Glo Max reagent based luminescence analysis.

Where only a bound is given, the exact number is not on record here.

Usually IC50 stands for the concentration that inhibits the measured activity by half.

Sequence of Epidermal growth factor receptor (Homo sapiens, UniProt P00533, T790M) (P00533 25-1210 T790M limits assumed): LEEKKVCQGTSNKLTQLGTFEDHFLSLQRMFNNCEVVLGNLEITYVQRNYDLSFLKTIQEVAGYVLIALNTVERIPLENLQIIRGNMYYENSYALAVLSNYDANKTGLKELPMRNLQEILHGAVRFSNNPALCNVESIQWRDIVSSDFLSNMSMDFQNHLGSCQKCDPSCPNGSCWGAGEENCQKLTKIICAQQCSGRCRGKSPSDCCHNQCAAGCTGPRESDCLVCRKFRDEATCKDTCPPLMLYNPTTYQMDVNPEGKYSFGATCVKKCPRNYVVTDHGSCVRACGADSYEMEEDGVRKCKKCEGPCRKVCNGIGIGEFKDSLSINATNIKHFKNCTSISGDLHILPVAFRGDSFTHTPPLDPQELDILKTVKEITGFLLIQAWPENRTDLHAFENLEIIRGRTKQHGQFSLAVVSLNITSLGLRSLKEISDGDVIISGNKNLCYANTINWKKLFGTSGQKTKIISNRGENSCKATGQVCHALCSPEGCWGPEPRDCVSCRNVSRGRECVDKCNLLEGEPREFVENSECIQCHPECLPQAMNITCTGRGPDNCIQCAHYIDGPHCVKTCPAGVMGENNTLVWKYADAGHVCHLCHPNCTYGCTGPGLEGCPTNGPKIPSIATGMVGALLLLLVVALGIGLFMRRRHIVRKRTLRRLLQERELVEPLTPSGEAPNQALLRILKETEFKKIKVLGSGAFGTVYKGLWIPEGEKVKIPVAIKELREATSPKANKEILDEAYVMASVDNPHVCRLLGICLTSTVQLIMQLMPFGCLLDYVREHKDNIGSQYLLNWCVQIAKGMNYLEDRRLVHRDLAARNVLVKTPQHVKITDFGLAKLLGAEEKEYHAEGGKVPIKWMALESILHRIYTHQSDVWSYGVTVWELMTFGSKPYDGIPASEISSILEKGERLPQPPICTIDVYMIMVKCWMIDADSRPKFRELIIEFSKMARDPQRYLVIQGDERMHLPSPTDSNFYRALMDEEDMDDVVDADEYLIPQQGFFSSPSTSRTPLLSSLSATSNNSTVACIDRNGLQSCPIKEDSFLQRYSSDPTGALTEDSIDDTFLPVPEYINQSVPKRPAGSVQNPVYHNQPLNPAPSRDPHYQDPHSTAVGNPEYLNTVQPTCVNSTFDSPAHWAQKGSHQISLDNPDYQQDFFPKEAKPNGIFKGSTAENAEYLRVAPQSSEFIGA
Sequence of Epidermal growth factor receptor (Homo sapiens, UniProt P00533) (P00533 whole entry): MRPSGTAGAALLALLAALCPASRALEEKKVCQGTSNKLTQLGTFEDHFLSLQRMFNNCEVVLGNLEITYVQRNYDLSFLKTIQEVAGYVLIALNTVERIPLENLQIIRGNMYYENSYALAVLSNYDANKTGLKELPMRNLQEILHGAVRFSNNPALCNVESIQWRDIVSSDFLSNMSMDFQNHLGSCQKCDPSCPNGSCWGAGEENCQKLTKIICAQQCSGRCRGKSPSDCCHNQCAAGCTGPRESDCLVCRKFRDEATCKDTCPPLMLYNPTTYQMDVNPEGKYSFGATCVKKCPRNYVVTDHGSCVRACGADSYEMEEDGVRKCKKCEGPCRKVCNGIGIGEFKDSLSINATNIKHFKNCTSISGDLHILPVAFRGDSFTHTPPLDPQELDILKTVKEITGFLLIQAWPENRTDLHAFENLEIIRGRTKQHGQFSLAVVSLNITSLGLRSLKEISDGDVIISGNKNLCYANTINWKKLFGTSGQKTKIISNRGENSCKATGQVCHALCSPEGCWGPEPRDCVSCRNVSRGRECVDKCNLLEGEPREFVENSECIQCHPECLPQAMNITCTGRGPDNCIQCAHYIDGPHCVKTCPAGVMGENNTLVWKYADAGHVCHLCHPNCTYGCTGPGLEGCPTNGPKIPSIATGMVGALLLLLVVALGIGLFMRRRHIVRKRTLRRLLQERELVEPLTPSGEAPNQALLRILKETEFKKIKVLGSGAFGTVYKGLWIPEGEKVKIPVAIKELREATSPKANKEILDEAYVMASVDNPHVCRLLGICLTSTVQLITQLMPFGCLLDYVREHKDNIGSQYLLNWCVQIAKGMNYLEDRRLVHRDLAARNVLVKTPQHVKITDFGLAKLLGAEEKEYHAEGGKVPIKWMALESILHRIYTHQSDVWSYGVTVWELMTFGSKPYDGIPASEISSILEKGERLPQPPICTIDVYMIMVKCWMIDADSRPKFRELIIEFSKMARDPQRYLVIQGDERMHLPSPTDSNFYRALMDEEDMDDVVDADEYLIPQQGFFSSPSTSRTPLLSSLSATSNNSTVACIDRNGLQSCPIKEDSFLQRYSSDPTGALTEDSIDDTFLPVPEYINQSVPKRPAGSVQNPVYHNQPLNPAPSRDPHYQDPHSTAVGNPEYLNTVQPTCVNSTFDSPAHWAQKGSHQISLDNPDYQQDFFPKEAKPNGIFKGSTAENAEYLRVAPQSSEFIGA

For `COc1ccc(-c2nc(-c3ccc(-c4nc(-c5nnc(-c6ccncc6)o5)c[nH]4)cc3)no2)cc1`, the concentration for half-maximal inhibition (IC50) came out at 1.29 µM in the data set with PC-3; 1.1 µM with A549; 1.24 µM with HepG2; 1.74 µM in the data set on DU-145; 0.958 µM in data set [6]; 1.19 µM in [7]. In [1], the half-maximal inhibitory concentration (IC50) at 48 h was more than 16 µM. The selectivity ratio came out at 12.4 in [2], 14.5 in data set [3], 12.9 in data set [4] and 9.2 in data set [5].

Consider `CN(C)c1ccc(-c2nc(-c3ccc(-c4nc(-c5nnc(-c6ccncc6)o5)c[nH]4)cc3)no2)cc1`, for which the IC50 in the data set with PC-3 worked out at 2.19 µM; in the data set with A549 it was 1.98 µM; with HepG2 it was 1.78 µM; in the data set with DU-145 it was 2.49 µM. In addition, the IC50 at 48 h in data set [1] was more than 16 µM. Moreover, the selectivity ratio in [2] worked out at 7.3; in data set [3] it was 8.08; in data set [4] it was 9.03; in data set [5], 6.42.

Regarding `Brc1ccc(-c2nc(-c3ccc(-c4nc(-c5nnc(-c6ccncc6)o5)c[nH]4)cc3)no2)cc1`, the IC50 in the data set with PC-3 turned out to be 3.47 µM; with A549, 2.68 µM; with HepG2 it was 3.76 µM; with DU-145, 4.25 µM. In addition, the IC50 at 48 h in [1] is more than 20 µM. Further, the selectivity ratio in data set [2] was 5.34; in data set [3], 7.46; in data set [4] it was 5.31; in data set [5], 4.7.

In the case of `Cc1ccc(-c2nc(-c3ccc(-c4nc(-c5nnc(-c6ccncc6)o5)c[nH]4)cc3)no2)cc1`, the half-maximal inhibitory concentration (IC50) in the data set on PC-3 stood at 1.87 µM; in the data set with A549 it was 2.03 µM; with HepG2 it was 2.12 µM; in the data set with DU-145, 2.34 µM. For the same molecule, the IC50 at 48 h in data set [1] was more than 15 µM. Also, the selectivity ratio was determined as 8.02 in [2], 7.38 in data set [3], 7.1 in data set [4] and 6.41 in [5].

For the molecule `Clc1ccc(-c2nc(-c3ccc(-c4nc(-c5nnc(-c6ccncc6)o5)c[nH]4)cc3)no2)cc1`, the values for the IC50 in the data set with PC-3, with A549 and in the data set with HepG2 were 4.58 µM, 4.84 µM and 5.78 µM, respectively. Moreover, in data set [1], the IC50 at 48 h was more than 25 µM. For the same molecule, the selectivity ratio in data set [2] came out at 5.46; in data set [3], 5.16; in data set [4] it was 4.32.

For `O=[N+]([O-])c1cc(-c2nc(-c3ccc(-c4nc(-c5nnc(-c6ccncc6)o5)c[nH]4)cc3)no2)cc([N+](=O)[O-])c1`, the values for the concentration for half-maximal inhibition (IC50) in the data set with PC-3, in the data set on A549 and with HepG2 were 6.22 µM, 5.49 µM and 3.61 µM, respectively. Moreover, in [1], the IC50 at 48 h is more than 25 µM. Besides, the selectivity ratio was 4.01 in [2], 4.55 in data set [3] and 6.92 in data set [4].

On to `O=[N+]([O-])c1ccc(-c2nc(-c3ccc(-c4nc(-c5nnc(-c6ccncc6)o5)c[nH]4)cc3)no2)cc1`, for which the figures for the IC50 in the data set with PC-3, in the data set with HepG2 and with DU-145 were 2.23 µM, 5.33 µM and 3.81 µM, respectively. Further, the IC50 at 48 h in [1] was more than 24 µM. Besides, the selectivity ratio in data set [2] stood at 8.96; in data set [4], 4.5; in data set [5], 6.29.

Consider `N#Cc1ccc(-c2nc(-c3ccc(-c4nc(-c5nnc(-c6ccncc6)o5)c[nH]4)cc3)no2)cc1`, for which the results for the IC50 in the data set with A549 and in the data set with HepG2 were 8.21 µM and 6.99 µM, respectively. Further, the IC50 at 48 h in [1] was more than 23 µM. Also, the values for the selectivity ratio in data set [3] and in [4] were 2.8 and 3.29, respectively.

In the case of `COc1cc(OC)cc(-c2nc(-c3ccc(-c4nc(-c5nnc(-c6ccncc6)o5)c[nH]4)cc3)no2)c1`, the IC50 turned out to be 0.98 µM in the data set with PC-3; 0.86 µM with A549; 0.273 µM in the data set with HepG2; 0.88 µM in the data set with DU-145; 0.217 µM in [6]; 1.23 µM in data set [7]. In addition, the IC50 at 48 h in data set [1] is more than 15 µM. For the same molecule, the selectivity ratio is 15.3 in [2], 17.4 in data set [3], 54.9 in [4] and 17 in [5].

In the case of `COc1cc([C@@H]2c3cc4c(cc3[C@@H](O[C@@H]3O[C@@H]5CO[C@@H](C)O[C@H]5[C@H](O)[C@H]3O)[C@H]3COC(=O)[C@H]23)OCO4)cc(OC)c1O` [ETOPOSIDE], the IC50 in the data set with PC-3 came to 2.39 µM; in the data set on A549, 3.08 µM; with HepG2, 2.11 µM; in the data set with DU-145 it was 1.97 µM. In addition, the IC50 at 48 h in [1] was more than 25 µM. The selectivity ratio in [2] came out at 10.5; in data set [3], 8.11; in data set [4], 11.8; in data set [5], 12.7.
